Experimental data taken from ChEMBL document CHEMBL3856258, “Phosphonate-based irreversible inhibitors of human γ-glutamyl transpeptidase (GGT). GGsTop is a non-toxic and highly selective inhibitor with critical electrostatic interaction with an active-site residue Lys562 for enhanced inhibitory activity” (Bioorg Med Chem, 2016).

Legend:
Salmonella typhimurium [1] = assay: Genotoxicity in Salmonella typhimurium TA1537 assessed as number of revertant colonies per plate at 1667 ug/plate after 20 mins in absence of S9 fraction by Ames test (reference value: 9); type: toxicity, organism-based; details: salmonella enterica subsp. enterica serovar typhimurium
[2] = Cytotoxicity against CHL cells assessed as structural aberrations at 1650 ug/ml preincubated for 6 hrs followed by 18 hrs incubation in fresh medium in presence of S9 fraction by Giemsa-staining-based microscopic analysis; type: toxicity, cell-based, Cricetulus griseus; details: chinese hamster
[3] = Cytotoxicity against CHL cells assessed as number of cells with numerical aberrations at 3300 ug/ml preincubated for 6 hrs followed by 18 hrs incubation in fresh medium in presence of S9 fraction by Giemsa staining-based microscopic analysis relative to control; type: toxicity, cell-based, Cricetulus griseus; details: chinese hamster
[4] = Cytotoxicity against CHL cells assessed as growth rate at 84.5 ug/ml preincubated for 6 hrs followed by 18 hrs incubation in fresh medium in presence of S9 fraction by MTT assay relative to control; type: toxicity, cell-based, Cricetulus griseus; details: chinese hamster, read-out: Activity
[5] = Cytotoxicity against CHL cells assessed as growth rate at 2.16 ug/ml preincubated for 6 hrs followed by 18 hrs incubation in fresh medium in presence of S9 fraction by MTT assay relative to control; type: toxicity, cell-based, Cricetulus griseus; details: chinese hamster, read-out: Activity
Salmonella typhimurium [6] = assay: Genotoxicity in Salmonella typhimurium TA1537 assessed as number of revertant colonies per plate at 5000 ug/plate after 20 mins in absence of S9 fraction by Ames test (reference value: 9); type: toxicity, organism-based; details: salmonella enterica subsp. enterica serovar typhimurium
[7] = Cytotoxicity against CHL cells assessed as growth rate at 2.16 ug/ml after 24 hrs in absence of S9 fraction by MTT assay relative to control; type: toxicity, cell-based, Cricetulus griseus; details: chinese hamster, read-out: Activity
Salmonella typhimurium [8] = assay: Genotoxicity in Salmonella typhimurium TA100 assessed as number of revertant colonies per plate at 20.6 ug/plate after 20 mins in presence of S9 fraction by Ames test (reference value: 142); type: toxicity, organism-based; details: salmonella enterica subsp. enterica serovar typhimurium
[9] = Cytotoxicity against CHL cells assessed as chromatid gap at 825 ug/ml preincubated for 6 hrs followed by 18 hrs incubation in fresh medium in presence of S9 fraction by Giemsa-staining-based microscopic analysis; type: toxicity, cell-based, Cricetulus griseus; details: chinese hamster
[10] = Cytotoxicity against CHL cells assessed as number of cells with numerical aberrations at 3300 ug/ml preincubated for 6 hrs followed by 18 hrs incubation in fresh medium in absence of S9 fraction by Giemsa-staining-based microscopic analysis relative to control; type: toxicity, cell-based, Cricetulus griseus; details: chinese hamster
Salmonella typhimurium [11] = assay: Genotoxicity in Salmonella typhimurium TA98 assessed as number of revertant colonies per plate at 556 ug/plate after 20 mins in absence of S9 fraction by Ames test (reference value: 21); type: toxicity, organism-based; details: salmonella enterica subsp. enterica serovar typhimurium
[12] = Cytotoxicity against human CCD-1059SK cells assessed as reduction in cell viability up to 1 mM after 24 hrs by neutral red method; type: toxicity, cell-based
Method in brief: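 CCD-1059SK skin fibroblasts, passages 10–20, grown in DMEM with 10% FBS at 37 °C under 5% CO2. Pre-incubated 24 h after plating, then exposed 24 h to 0, 10, 100 or 1000 µM, diluted into medium from distilled water. Viability read by Neutral Red assay.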

Salmonella typhimurium [13] = assay: Genotoxicity in Salmonella typhimurium TA98 assessed as number of revertant colonies per plate at 5000 ug/plate after 20 mins in presence of S9 fraction by Ames test (reference value: 26); type: toxicity, organism-based; details: salmonella enterica subsp. enterica serovar typhimurium
[14] = Hydrolytic stability of compound in D2O at pH 1 to 2 by 31P NMR spectroscopy; type: physicochemical; details: buffer
Salmonella typhimurium [15] = assay: Genotoxicity in Salmonella typhimurium TA100 assessed as number of revertant colonies per plate at 185 ug/plate after 20 mins in presence of S9 fraction by Ames test (reference value: 142); type: toxicity, organism-based; details: salmonella enterica subsp. enterica serovar typhimurium
Escherichia coli [16] = assay: Genotoxicity in Escherichia coli WP2uvrA assessed as number of revertant colonies per plate at 61.7 ug/plate after 20 mins in absence of S9 fraction by Ames test (reference value: 24); type: toxicity; details: s9, 20 min
Salmonella typhimurium [17] = assay: Genotoxicity in Salmonella typhimurium TA1537 assessed as number of revertant colonies per plate at 20.6 ug/plate after 20 mins in presence of S9 fraction by Ames test (reference value: 15); type: toxicity, organism-based; details: salmonella enterica subsp. enterica serovar typhimurium
Escherichia coli [18] = assay: Genotoxicity in Escherichia coli WP2uvrA assessed as number of revertant colonies per plate at 61.7 ug/plate after 20 mins in presence of S9 fraction by Ames test (reference value: 26); type: toxicity; details: s9, 20 min
Salmonella typhimurium [19] = assay: Genotoxicity in Salmonella typhimurium TA98 assessed as number of revertant colonies per plate at 185 ug/plate after 20 mins in absence of S9 fraction by Ames test (reference value: 21); type: toxicity, organism-based; details: salmonella enterica subsp. enterica serovar typhimurium
Escherichia coli [20] = assay: Genotoxicity in Escherichia coli WP2uvrA assessed as number of revertant colonies per plate at 20.6 ug/plate after 20 mins in presence of S9 fraction by Ames test (reference value: 26); type: toxicity; details: s9, 20 min
Salmonella typhimurium [21] = assay: Genotoxicity in Salmonella typhimurium TA1535 assessed as number of revertant colonies per plate at 5000 ug/plate after 20 mins in absence of S9 fraction by Ames test (reference value: 15); type: toxicity, organism-based; details: salmonella enterica subsp. enterica serovar typhimurium
Escherichia coli [22] = assay: Genotoxicity in Escherichia coli WP2uvrA assessed as number of revertant colonies per plate at 20.6 ug/plate after 20 mins in absence of S9 fraction by Ames test (reference value: 24); type: toxicity; details: s9, 20 min
Escherichia coli [23] = assay: Genotoxicity in Escherichia coli WP2uvrA assessed as number of revertant colonies per plate at 1667 ug/plate after 20 mins in absence of S9 fraction by Ames test (reference value: 24); type: toxicity; details: s9, 20 min
Salmonella typhimurium [24] = assay: Genotoxicity in Salmonella typhimurium TA1537 assessed as number of revertant colonies per plate at 556 ug/plate after 20 mins in absence of S9 fraction by Ames test (reference value: 9); type: toxicity, organism-based; details: salmonella enterica subsp. enterica serovar typhimurium
Escherichia coli [25] = assay: Genotoxicity in Escherichia coli WP2uvrA assessed as number of revertant colonies per plate at 185 ug/plate after 20 mins in absence of S9 fraction by Ames test (reference value: 24); type: toxicity; details: s9, 20 min
[26] = Cytotoxicity against CHL cells assessed as structural aberrations at 1650 ug/ml preincubated for 6 hrs followed by 18 hrs incubation in fresh medium in absence of S9 fraction by Giemsa-staining-based microscopic analysis; type: toxicity, cell-based, Cricetulus griseus; details: chinese hamster
[27] = Cytotoxicity against CHL cells assessed as growth rate at 5.41 ug/ml preincubated for 6 hrs followed by 18 hrs incubation in fresh medium in presence of S9 fraction by MTT assay relative to control; type: toxicity, cell-based, Cricetulus griseus; details: chinese hamster, read-out: Activity
Salmonella typhimurium [28] = assay: Genotoxicity in Salmonella typhimurium TA98 assessed as number of revertant colonies per plate at 1667 ug/plate after 20 mins in absence of S9 fraction by Ames test (reference value: 21); type: toxicity, organism-based; details: salmonella enterica subsp. enterica serovar typhimurium
Salmonella typhimurium [29] = assay: Genotoxicity in Salmonella typhimurium TA98 assessed as number of revertant colonies per plate at 556 ug/plate after 20 mins in presence of S9 fraction by Ames test (reference value: 26); type: toxicity, organism-based; details: salmonella enterica subsp. enterica serovar typhimurium
Salmonella typhimurium [30] = assay: Genotoxicity in Salmonella typhimurium TA1537 assessed as number of revertant colonies per plate at 61.7 ug/plate after 20 mins in presence of S9 fraction by Ames test (reference value: 15); type: toxicity, organism-based; details: salmonella enterica subsp. enterica serovar typhimurium
[31] = Cytotoxicity against CHL cells assessed as chromatid gap at 1650 ug/ml preincubated for 6 hrs followed by 18 hrs incubation in fresh medium in absence of S9 fraction by Giemsa-staining-based microscopic analysis; type: toxicity, cell-based, Cricetulus griseus; details: chinese hamster
Salmonella typhimurium [32] = assay: Genotoxicity in Salmonella typhimurium TA1535 assessed as number of revertant colonies per plate at 1667 ug/plate after 20 mins in absence of S9 fraction by Ames test (reference value: 15); type: toxicity, organism-based; details: salmonella enterica subsp. enterica serovar typhimurium

## COP(=O)(CCC(N)C(=O)O)Oc1cccc(CC(=O)O)c1 (configuration not stated)
Salmonella typhimurium [1]
  Activity: 10
[2]
  Activity: 1%
[3]
  Activity: 1%
[4]
  viability at 18 h, 84.5 ug/ml: 100%
[5]
  viability at 18 h, 2.16 ug/ml: 101%
Salmonella typhimurium [6]
  Activity: 9
[7]
  viability at 24 h, 2.16 ug/ml: 98%
Salmonella typhimurium [8]
  Activity: 139
[9]
  Activity: 0%
[10]
  Activity: 0%
Salmonella typhimurium [11]
  Activity: 29
[12]
  Activity: Non-Toxic
Salmonella typhimurium [13]
  Activity: 27
[14]
  Stability: Stable
Salmonella typhimurium [15]
  Activity: 147
Escherichia coli [16]
  Activity: 26
Salmonella typhimurium [17]
  Activity: 17
Escherichia coli [18]
  Activity: 28
Salmonella typhimurium [19]
  Activity: 24
Escherichia coli [20]
  Activity: 30
Salmonella typhimurium [21]
  Activity: 13
Escherichia coli [22]
  Activity: 26
Escherichia coli [23]
  Activity: 29
Salmonella typhimurium [24]
  Activity: 11
Escherichia coli [25]
  Activity: 23
[26]
  Activity: 0%
[27]
  viability at 18 h, 5.41 ug/ml: 102%
Salmonella typhimurium [28]
  Activity: 23
Salmonella typhimurium [29]
  Activity: 28
Salmonella typhimurium [30]
  Activity: 17
[31]
  Activity: 0%
Salmonella typhimurium [32]
  Activity: 11
